SUMO Mot1 rescue: yeast Mot1-301 growth rescue at high temperature, primary screen, SUMOylation pathway inhibitor project, S. cerevisiae, ATP luminescence, 38.5C; S. cerevisiae Mot1-301 growth rescue; percent above DMSO median, 100 means doubled; growth rescue, % at 18.8 µM; hit rate 1% among 320,000; AID 2716, 2010;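 active means every valid replicate shows activation above 250% relative to neutral control wells; inactive means the rest, any valid replicate at or below 250%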;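 further: OY570 slx delta 5 strain wells were the positive control but not used for scaling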
hERG protect: hERG rescue from dofetilide block, primary screen, cell-based, CHO-hERG, FluxOR thallium flux, dofetilide IC70 | Voltage-gated inwardly rectifying potassium channel KCNH2 (Homo sapiens), Q12809 | hit rate 0.51% among 310,000 | dofetilide IC70 present | AID 1511, 2009 | activation (rescue from dofetilide block), less the hit threshold, % at 10 µM;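 active means activation above the mean of controls blocked by dofetilide plus 5 SD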;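 further: thallium influx through hERG after potassium depolarization seen as dye fluorescence rise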
KCC2 mod: KCC2 cotransporter modulators, thallium flux, primary screen, cell-based, HEK293 KCC2, FluoZin-2 fluorescence, MLSMR; Solute carrier family 12 member 5 (Homo sapiens), Q9H2X9; KCC2 cells, thallium flux FluoZin-2 fluorescence; B-score of Tl+ flux slope (higher = more flux/activation; lower = inhibition) at 10 µM; hit rate 2.2% among 190,000; AID 1456, 2008;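 active means thallium flux slope and its plate-corrected score both differing from the plate sample mean at a set confidence after two filtering rounds, in either direction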;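 further: slope of fluorescence scaled to starting intensity during 10 to 20 s after thallium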
KCNQ1 act: potentiators or activators of KCNQ1 channel, primary screen, cell-based, thallium flux, high-throughput. Potassium voltage-gated channel subfamily KQT member 1 (Homo sapiens), P51787. CHO-K1 KCNQ1, thallium flux FluxOR fluorescence; stronger effect = higher value. B-score at 10 µM. hit rate 0.35% among 310,000;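 active means fluorescence ratio B-score, a plate-corrected score, at least three library SD, with initial intensity B-score within 5 SD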
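Test system: CHO-K1 cells stably expressing KCNQ1 / Medium: assay buffer / Also added: depolarizing K+/Tl+ stimulus, K2SO4 and Tl2SO4 each 12.5 mM in 5x stock / Incubation: 90 min dye loading and 20 min compound exposure, both at room temperature / Signal: thallium influx via FluxOR fluorescence, kinetic imaging / Evaluation: B score of baseline-normalized fluorescence ratio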
AI-2 QS mod: Vibrio harveyi AI-2 quorum sensing modulators, primary screen, JMH597 strain, luminescence/OD600 ratio; hit rate 0.4% among 300,000; Vibrio harveyi JMH597 AI-2 luminescence/OD600 ratio, 9 h; stronger effect = lower value; strain lacks LuxN and CqsS sensors; 0 = neutral-control median; activity change, % at 7.5 µM; in the data active means activity change below about -75%, passing the limit was not always enough; inconclusive means no clear call, values can overlap the other calls;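 further: luminescence divided by OD600 gain over 9 h not by final OD600 alone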
KCNQ1 block: inhibitors of human KCNQ1 channel, primary screen, cell-based, thallium flux, high-throughput | Potassium voltage-gated channel subfamily KQT member 1 (Homo sapiens), P51787 | CHO-K1 KCNQ1, FluxOR thallium flux fluorescence; stronger effect = higher value | B-score at 10 µM | hit rate 1.3% among 310,000;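 active means compounds whose thallium flux B-score, printed positive for inhibition, exceeds three library SD while starting fluorescence stays within three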;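 further: channel opened by potassium depolarization with thallium stimulus after 20 min compound exposure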
* marks the source's active call; other numbers are inactive results; i = inactive; u = inconclusive; x = not tested or not shown. Sampled rows, rich in hits. Any-hit rate of the full collection: about 4.2%.

SMILES	SUMO Mot1 rescue	hERG protect	KCC2 mod	KCNQ1 act	AI-2 QS mod	KCNQ1 block
CC(C)Cc1nnc(NC(=O)CCC(=O)N2CCN(c3ccccc3F)CC2)s1	-1	-3	x	i	8	i
CN(Cc1ccccc1)C(=O)c1ccc(NC(=O)Cc2cccc(NC(=O)C3CCN(C(=O)C4CCCC4)CC3)c2)cc1	-16	x	x	x	x	x
CCCCCCOc1ccc(/C(C)=N/NC2=NCCN2)cc1	-21	-32	x	i	25	13*
Cc1cccc[n+]1CC(=O)c1ccc(NC(=O)c2ccccc2)cc1	317*	-4	x	i	12	i
O=C(O)c1ccc2c(c1)C(=O)N(c1cc([N+](=O)[O-])ccn1)C2=O	-12	5.2*	x	i	8	i
COc1ccc(Nc2nc(-c3cccs3)nc3ccccc23)cc1S(=O)(=O)N1CCOCC1	8	-27	x	i	18	i
Oc1ccc(-c2nnc(-c3ccccc3)c(-c3ccccc3)n2)cc1	-1	-9	0.13	i	2	i
COc1ccc(C(=O)CC(=O)C(=O)NCCc2cccc(C)c2)cc1	5	-7	8.3*	i	4	i
CCN(CC)C(=S)NC(=O)c1ccc(OC)c(Br)c1	39	3	96*	8*	-1	i
CCCOc1ccc(CCC(=O)N/N=C/c2ccc([N+](=O)[O-])o2)cc1	-7	-6	0.17	i	-224*	i
CCOc1ccc(-n2c(=O)c3c(C)c(C(=O)N(C)C)sc3n(CC(=O)Nc3ccccc3F)c2=O)cc1	0	-11	0.96	i	1	i
Cc1c(C(=O)O)sc2[nH]c(=O)n(Cc3ccccc3)c(=O)c12	164	-4	x	i	3	i
Cc1ccccc1CSc1nnc2ccc(-c3ccncc3)nn12	124	-12	0.36	i	5	i
Cc1ccc(NS(=O)(=O)c2c(C)[nH]c(C)c2C(=O)N2CCCCC2)c(Br)c1	-1	-12	x	i	21	i
O=C(COc1ccccc1/C=C1\SC(=S)NC1=O)Nc1ccc(F)cc1	3	x	x	x	x	x
Cc1ccc(C(=O)Nc2nc3ccc(S(C)(=O)=O)cc3s2)o1	85	38*	0.22	i	13	i
O=C(O)CNC(=O)CC1S/C(=N/N=C2\CSC(=O)N2)NC1=O (stereo not drawn)	-4	-8	-0.028	i	9	i
c1ccc(N2CCN(c3nc(-c4cccs4)nc4ccccc34)CC2)cc1	825*	-17	0.76	i	8	i
Nc1ccccc1N=Cc1ccc(-c2cccc(Cl)c2)o1	444*	-6	-0.91	i	2	i
CCCn1c(SCC(=O)c2c(C)[nH]c(C)c2C(=O)OCC)nc2ccccc21	7	-16	-1.7	i	-1	i
O=[N+]([O-])c1cccc(/C=N/N2CCN(Cc3ccccc3)CC2)c1	-2	-5	-0.21	i	5	i
Cc1cc(C)n(/N=C/c2c[nH]c3ccccc23)c(=O)c1C#N	296*	-5	-0.16	i	17	i
COC(=O)c1ccccc1-c1ccc(/C=N/Nc2nc(N3CCCC3)nc(N3CCCC3)n2)o1	-7	-14	-0.2	i	-2	6*
CCCCN(CCCC)CCNC(=O)c1ccc2nc(-c3ccccc3NC(C)=O)c(=O)[nH]c2c1	561*	-4	0.75	i	15	i
O=C(N/N=C1/CCCc2ccccc21)c1cc([N+](=O)[O-])cc([N+](=O)[O-])c1	-2	-15	1.5	i	4	i
Cc1nn(CCc2nn[nH]n2)c2nc(-c3ccc(C4CCCCC4)cc3)cc(C(F)(F)F)c12	-29	-16	-1.5	50*	31	i
Cc1ccc(NC(=O)c2c([N+](=O)[O-])c(C(C)(C)C)nn2C)cc1	6	24*	-3	i	-11	i
Oc1c(N=NC(=S)Nc2ccccc2F)c2ccccc2n1Cc1cccc(Cl)c1	-26	16*	3.6	i	5	i
O=C(NCc1ccccc1C(F)(F)F)C1CC(c2ccccc2[N+](=O)[O-])=NO1 (stereo not drawn)	8	-8	-0.18	i	12	i

Assay outcomes deposited in PubChem by several laboratories.
